Calls of active or inactive are those of the source. No cut-off for these calls is given here.

We go through nine molecules from ChEMBL document CHEMBL1914406, “Inhibitory effect of novel 5-O-acyl juglones on mammalian DNA polymerase activity, cancer cell growth and inflammatory response” (Bioorg Med Chem, 2011).

The species named for data set [1] is Bos taurus. The data set is described as follows: Inhibition of calf DNA polymerase alpha using poly(dA)/oligo(dT)18 (A/T = 2/1) and dTTP as the DNA template-primer and nucleotide substrate at 10 uM after 60 mins. Put shortly: (§1)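 Compound in DMSO, sonicated 30 s. Premixed 0 °C, 10 min with enzyme (0.05 units) in 50 mM Tris-HCl pH 7.5, 1 mM DTT, 50% glycerol, 0.1 mM EDTA, then added to standard reaction mixture. Template-primers: poly(dA)/oligo(dT)18 (2/1) for pols, oligo(dT)18 for TdT, poly(rA)/oligo(dT)18 for HIV-1 RT, with [3H]dTTP. 60 min at 37 °C (Taq 74 °C). Activity relative to no-inhibitor control; mean ± SE of three experiments.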

Data set [2] is filed under the species Bos taurus. Description: Inhibition of calf DNA polymerase alpha using bovine deoxyribonuclease 1-treated DNA and dNTP as the DNA template-primer and nucleotide substrate at 10 uM after 60 mins.
The target in data set [3] is T1, DNA polymerase kappa (Homo sapiens) (UniProt Q9UBT6).
T1 sequence (whole entry): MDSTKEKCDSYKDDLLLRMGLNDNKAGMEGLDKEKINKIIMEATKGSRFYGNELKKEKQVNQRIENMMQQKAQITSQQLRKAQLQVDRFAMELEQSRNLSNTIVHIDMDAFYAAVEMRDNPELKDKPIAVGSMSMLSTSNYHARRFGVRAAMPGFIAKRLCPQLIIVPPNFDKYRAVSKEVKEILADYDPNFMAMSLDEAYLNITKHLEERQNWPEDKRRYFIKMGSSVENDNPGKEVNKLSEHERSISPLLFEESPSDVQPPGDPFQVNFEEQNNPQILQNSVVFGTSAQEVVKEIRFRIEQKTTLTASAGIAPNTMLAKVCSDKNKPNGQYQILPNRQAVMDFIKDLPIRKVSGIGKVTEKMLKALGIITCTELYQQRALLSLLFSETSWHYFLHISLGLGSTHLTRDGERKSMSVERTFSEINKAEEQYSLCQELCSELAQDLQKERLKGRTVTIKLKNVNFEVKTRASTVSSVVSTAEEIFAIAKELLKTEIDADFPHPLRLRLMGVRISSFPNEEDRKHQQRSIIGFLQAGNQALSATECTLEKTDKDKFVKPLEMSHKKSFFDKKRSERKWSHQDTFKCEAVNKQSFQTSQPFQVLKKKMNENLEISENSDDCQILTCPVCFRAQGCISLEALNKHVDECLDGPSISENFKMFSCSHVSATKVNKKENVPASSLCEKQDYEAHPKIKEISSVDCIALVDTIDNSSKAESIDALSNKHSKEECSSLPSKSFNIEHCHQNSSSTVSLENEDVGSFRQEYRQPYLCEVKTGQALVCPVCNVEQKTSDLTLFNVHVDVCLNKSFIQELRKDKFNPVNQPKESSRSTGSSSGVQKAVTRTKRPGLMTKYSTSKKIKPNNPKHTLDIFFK
Description: Inhibition of C-terminal His6-tagged human DNA polymerase kappa (amino acids 1 to 560) using poly(dA)/oligo(dT)18 (A/T = 2/1) and dTTP as the DNA template-primer and nucleotide substrate at 10 uM after 60 mins.

In data set [4] the target is T1, DNA polymerase kappa (Homo sapiens). Description: Inhibition of C-terminal His6-tagged human DNA polymerase kappa (amino acids 1 to 560) using bovine deoxyribonuclease 1-treated DNA and dNTP as the DNA template-primer and nucleotide substrate at 10 uM after 60 mins.
For data set [5], the species on record is Homo sapiens. The data set is described as follows: Inhibition of histidine-tagged human DNA polymerase gamma using poly(dA)/oligo(dT)18 (A/T = 2/1) and dTTP as the DNA template-primer and nucleotide substrate at 10 uM after 60 mins. In a few lines:
as §1

Data set [6] has as its system Nucleic Acid. Description: Binding affinity to DNA assessed as thermal transition of DNA relative to control. It is filed as nucleic-acid assay.
The subject of data set [7] is Mus musculus. Description: Antiinflammatory activity in mouse assessed as inhibition of TPA-induced mouse ear edema at 500 ug/ear administered 30 mins before TPA challenge measured after 7 hrs relative to untreated control. It is filed as functional, organism-based. In a few lines: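 Compound (500 µg) applied to one mouse ear; 30 min later TPA (0.5 µg) applied to both ears. Edema scored after 7 h and expressed as percentage of edema. Mean ± SE, n = 6.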

Data set [8] concerns the target T2, DNA polymerase lambda (Homo sapiens) (UniProt Q9UGP5).
T2 sequence (whole entry): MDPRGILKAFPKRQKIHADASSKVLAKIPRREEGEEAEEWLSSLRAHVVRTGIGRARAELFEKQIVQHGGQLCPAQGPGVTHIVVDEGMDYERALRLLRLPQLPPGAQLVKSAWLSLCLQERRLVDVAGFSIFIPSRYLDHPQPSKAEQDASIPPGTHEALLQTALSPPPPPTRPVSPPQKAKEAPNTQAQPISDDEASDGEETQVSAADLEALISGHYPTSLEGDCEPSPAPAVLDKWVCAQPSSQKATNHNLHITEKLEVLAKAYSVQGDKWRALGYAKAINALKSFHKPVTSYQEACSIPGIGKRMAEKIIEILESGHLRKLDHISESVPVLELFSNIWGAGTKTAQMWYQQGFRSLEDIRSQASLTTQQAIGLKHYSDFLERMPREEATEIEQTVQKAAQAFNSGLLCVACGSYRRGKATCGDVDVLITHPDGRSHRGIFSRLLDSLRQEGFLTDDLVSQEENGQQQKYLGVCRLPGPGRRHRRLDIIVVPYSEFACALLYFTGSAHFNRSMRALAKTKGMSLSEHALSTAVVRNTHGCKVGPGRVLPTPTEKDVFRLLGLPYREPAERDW
The data set is described as follows: Inhibition of recombinant His-tagged human DNA polymerase lambda using bovine deoxyribonuclease 1-treated DNA and dNTP as the DNA template-primer and nucleotide substrate at 10 uM after 60 mins.

The species named for data set [9] is Homo sapiens. Description: Inhibition of histidine-tagged human DNA polymerase gamma using bovine deoxyribonuclease 1-treated DNA and dNTP as the DNA template-primer and nucleotide substrate at 10 uM after 60 mins.
The test system of data set [10] is RAW264.7. Description: Cytotoxicity against mouse RAW264.7 cells at 5 uM. It is filed as cell-based. The note with it: raw264.7, 5 µM.
A short description of data set [11]: Cytotoxicity against mouse RAW264.7 cells. It is filed as cell-based. The note with it: read-out: LD50 (the source's name).
In data set [12] the target is T2, DNA polymerase lambda (Homo sapiens). Description: Inhibition of recombinant His-tagged human DNA polymerase lambda using poly(dA)/oligo(dT)18 (A/T = 2/1) and dTTP as the DNA template-primer and nucleotide substrate at 10 uM after 60 mins. Put shortly: as §1
Data set [13] relates to RAW264.7. The data set is described as follows: Antiinflammatory activity in mouse RAW264.7 cells assessed as inhibition of LPS-induced TNFalpha secretion at 5 uM treated 30 mins before LPS challenge measured after 24 hrs by ELISA. In kind it is functional, cell-based. Put shortly:
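RAW264.7 cells in MEM with 4.5 g/L glucose, 10% FCS, 5 mM L-glutamine, at 37 °C in 5% CO2. Seeded at 5 × 10⁴ cells/well and grown 24 h. Compound (final 1 and 5 µM) given 30 min before 100 ng/mL LPS. After 24 h, TNF-α in the medium measured by ELISA, relative to the no-compound value (100%). Mean ± SE, n = 4.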

The subject of data set [14] is HCT-116. The data set is described as follows: Cytotoxicity against human HCT116 cells by WST-1 assay. In kind it is functional, cell-based. Put shortly:
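HCT116 colon carcinoma cells (ATCC) grown in McCoy's 5A with 10% FBS, penicillin and streptomycin, 37 °C, 5% CO2. Plated at 1 × 10⁴ cells/well together with compound, which was diluted from a 10 mM DMSO stock into medium (final 0.5% DMSO). Incubated 24 h. Viability read by WST-1, expressed relative to untreated cells.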
On the technique in general: Formazan colour is commonly taken as a measure of viable cells.

Turning to `CCCCC/C=C\C/C=C\CCCCCCCC(=O)Oc1cccc2c1C(=O)C=CC2=O`, the inhibition result in data set [1], in data set [2], in data set [3], in [4], in [5] and in [8] was “Active” each time. For the same molecule, the inhibition result in [9] and in [12] was “Active” each time. Further, in [6], the result was inactive. Besides, the outcome in [7] was Active. Further, in data set [10], the Activity entry is given as “Non-toxic”. Moreover, in data set [11], the CC50 was > 10 µM.
For the molecule `CCCCCC(=O)Oc1cccc2c1C(=O)C=CC2=O`, the inhibition entry in [1], in data set [2], in [3], in [4], in data set [5] and in data set [8] was “Active” throughout. Also, the inhibition entry in [9] and in data set [12] was “Active” throughout. Further, the outcome in data set [6] was inactive. In addition, in [7], the outcome was Active. The Activity result in data set [10] is listed as “Non-toxic”. In addition, the CC50 in [11] is > 10 µM.
As to `CCCCCCCCCCCCCCCCCC(=O)Oc1cccc2c1C(=O)C=CC2=O`, the inhibition result in [1], in data set [2], in data set [3], in [4], in data set [5] and in [8] was “Active” throughout. In addition, the inhibition entry in [9] and in [12] was “Active” throughout. Further, the result in data set [6] was inactive. For the same molecule, the result in [7] was Active. In addition, the Activity entry in data set [10] is reported as “Non-toxic”. In addition, the CC50 in data set [11] is > 10 µM.
In the case of `CC/C=C\C/C=C\C/C=C\CCCCCCCC(=O)Oc1cccc2c1C(=O)C=CC2=O`, the inhibition result in data set [1], in [2], in [3], in data set [4], in data set [5] and in [8] was “Active” in each case. Also, the inhibition entry in data set [9] and in data set [12] was “Active” in each case. Further, the result in data set [6] was inactive. The outcome in [7] was Active. Moreover, in data set [10], the Activity entry is “Non-toxic”. Moreover, the CC50 in data set [11] was > 10 µM.
On to `CC(=O)Oc1cccc2c1C(=O)C=CC2=O`, for which the inhibition result in [1], in data set [2], in [3], in data set [4], in data set [5] and in data set [8] was “Active” throughout. The inhibition result in [9] and in [12] was “Active” throughout. Besides, the result in data set [6] was inactive. The result in data set [7] was Active. Also, in data set [10], the Activity result was “Non-toxic”. For the same molecule, the CC50 in data set [11] was > 10 µM.
As to `CCC(=O)Oc1cccc2c1C(=O)C=CC2=O`, the inhibition entry in [1], in data set [2], in [3], in [4], in data set [5] and in data set [8] was “Active” throughout. Also, the inhibition entry in data set [9] and in [12] was “Active” in each case. Moreover, the result in data set [6] was inactive. The outcome in data set [7] was Active. Further, the Activity entry in data set [10] is “Non-toxic”. Also, in data set [11], the CC50 was > 10 µM.
As for `CC/C=C\C/C=C\C/C=C\C/C=C\C/C=C\CCCC(=O)Oc1cccc2c1C(=O)C=CC2=O`, the inhibition result in [1], in data set [2], in [3], in data set [4], in data set [5] and in data set [8] was “Active” each time. The inhibition result in data set [9] and in data set [12] was “Active” in each case. Also, the result in data set [6] was inactive. The result in data set [7] was Active. Besides, the Activity result in data set [10] was “Non-toxic”. Besides, the CC50 in data set [11] is > 10 µM.
For `CCCCC/C=C\C/C=C\CCCCCCCC(=O)O` [LINOLEIC ACID], the inhibition result in [1], in [2], in data set [3], in data set [4], in data set [5] and in data set [8] was “inactive” throughout. Further, the inhibition entry in data set [9] and in data set [12] was “inactive” in each case. For the same molecule, the result in data set [7], in [13] and in data set [14] was inactive. Also, the Activity entry in [10] is given as “Non-toxic”. Moreover, in data set [11], the CC50 is > 10 µM.
`CC(=O)O` [ACETIC ACID]: the inhibition entry in data set [1], in [2], in [3], in data set [4], in data set [5] and in data set [8] was “inactive” throughout. The inhibition entry in data set [9] and in data set [12] was “inactive” throughout. The outcome in data set [7], in data set [13] and in data set [14] was inactive. The Activity result in data set [10] was “Non-toxic”. Also, the CC50 in data set [11] was > 10 µM.
